NTR1 ag = agonists of human NTR1, primary screen, imaging, U2OS cells, beta-arrestin-GFP, high content; Neurotensin receptor type 1 (Homo sapiens), P30989; NTR1-U2OS beta-arrestin-GFP spot imaging, agonist mode; activation, % at 20 µM; 330,000 compounds, 0.17% hits; AID 493036, 2011;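 active means activation at or above 40% of the spot to cytoplasm intensity ratio, with at least 20 cells analyzed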;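 further: 0% = DMSO without peptide and 100% = 100 nM NTR1 peptide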
MC4R barr agon = MC4R agonists recruiting beta-arrestin, primary screen, cell-based, luminescence, agonist arm of biased-ligand search; activation, % at 8.9 µM; AID 540308, 2011; Melanocortin receptor 4 (Homo sapiens), P32245; 360,000 compounds, 0.98% hits; U2OS MC4R beta-arrestin complementation; percent of melanotan II response, DMSO zero;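 active means activation above a per-plate cutoff, the mean activation of sample wells on that plate plus 3 SD, cut at about 8% in these data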
H9c2 TAG inh = inhibitors of triacylglycerol accumulation, primary screen, cell-based, uHTS, fluorescence, H9c2. H9c2 cells, Nile Red lipid (TAG) fluorescence; cells loaded with 200 µM oleic acid. AID 651582, 2012. 230,000 compounds, 0.66% hits. inhibition, % at 12.5 µM;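 active means pattern-corrected inhibition of lipid staining of at least 50% with the nuclear-stain viability signal not falling by more than 50%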;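 further: 0% = DMSO wells and 100% = triacsin C control wells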
TbMetRS inhib = T. brucei MetRS inhibitors, primary screen, biochemical, luminescence. 360,000 compounds, 0.4% hits. purified T. brucei MetRS, ATP depletion, Kinase-Glo luminescence. inhibition, % at 11.9 µM. AID 624268, 2012;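 active means inhibition above a per-plate cutoff of the control wells' mean inhibition plus 3 SD, cut at about 5.5% in these data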;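 further: 0% = DMSO wells median and 100% = median of wells with control inhibitor compound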
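assay system = parasite MetRS enzyme | timing = 15 min preincubation, 2 h reaction, all 25 °C | evaluation = percent inhibition relative to median high and low control wells | medium = HEPES buffer containing pyrophosphatase, BSA, spermine, DTT | compound = single dose, 11.9 µM final nominal, 0.9% final DMSO | detection = Kinase-Glo luminescence, ATP depletion format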
aDG glyco up = activators of alpha-DG glycosylation, primary screen, uHTS, Pro5-aDG cells, AlphaScreen. alpha-DG glycosylation AlphaScreen (IIH6); 0% Pro5, 100% B10-LARGE cell signal. activation, % at 10 µM. 360,000 compounds, 0.22% hits;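 active means activation of at least 8% versus controls, or a plate z-score of at least 8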;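 further: Pro5 are CHO cells carrying HIG-tagged alpha-DG that lacks glycosylation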
MC4R antagonist = MC4R antagonists of cAMP signaling, primary screen, cell-based, TR-FRET, antagonist arm of biased-ligand search; Melanocortin receptor 4 (Homo sapiens), P32245; 360,000 compounds, 0.48% hits; inhibition, % at 6.5 µM; MC4R-expressing cells, MTII-stimulated cAMP, LANCE TR-FRET; AID 540295, 2011;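 active means inhibition above its plate's cutoff, the mean of tested wells on that plate plus 3 SD, cut at about 29% in these data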;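 further: 0% = Melanotan II alone and 100% = Melanotan II plus saturating MCL0020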
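Test system: U2OS cells stably expressing human melanocortin 4 receptor (MC4R); also added: Melanotan II challenge; compound: 6.5 µM single dose; timing: 30-min compound preincubation, 1-h Melanotan II challenge, 1-h detection, room temperature; signal: Eu-cAMP/anti-cAMP TR-FRET, emission 671 nm; repeats: one well per compound, no replicates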
MC4R barr conf = MC4R beta-arrestin agonists, retest, confirmation, cell-based, luminescence, U2OS; shares compounds with MC4R barr agon; U2OS MC4R beta-arrestin recruitment; scaled DMSO 0%, Melanotan II 100%; activation, % at 8.9 µM; 2,400 compounds, 31% hits;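 active means mean activation across replicates above the hit cutoff set in the earlier primary screen, cut at about 8% in these data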
MOR DOR agonist = agonists of MOR-DOR heterodimerization, counter-screen for MC4R biased agonist project, cell-based, luminescence; 2,400 compounds, 5.8% hits; activation, % at 9.2 µM; AID 602194, 2012; shares compounds with MC4R barr agon; U2OS PathHunter beta-arrestin, beta-gal luminescence; percent of deltorphin B response, DMSO zero;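 active means mean activation across replicates exceeds the hit threshold derived in the earlier primary screen, cut at about 18% in these data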;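 further: 100% = deltorphin B at 0.9 µM final and 0% = DMSO alone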
Target sequence (P35372 whole entry, looked up): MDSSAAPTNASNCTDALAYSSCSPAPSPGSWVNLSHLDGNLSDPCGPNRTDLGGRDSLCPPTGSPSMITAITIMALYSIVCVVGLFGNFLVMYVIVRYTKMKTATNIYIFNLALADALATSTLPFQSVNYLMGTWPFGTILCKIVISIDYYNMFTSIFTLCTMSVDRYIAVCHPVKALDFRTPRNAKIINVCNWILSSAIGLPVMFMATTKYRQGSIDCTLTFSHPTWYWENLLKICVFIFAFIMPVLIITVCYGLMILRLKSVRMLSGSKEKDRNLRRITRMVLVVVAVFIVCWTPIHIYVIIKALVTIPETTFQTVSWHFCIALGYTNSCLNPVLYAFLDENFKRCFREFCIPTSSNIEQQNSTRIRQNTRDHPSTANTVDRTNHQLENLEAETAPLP
Target sequence (P41143 whole entry, looked up): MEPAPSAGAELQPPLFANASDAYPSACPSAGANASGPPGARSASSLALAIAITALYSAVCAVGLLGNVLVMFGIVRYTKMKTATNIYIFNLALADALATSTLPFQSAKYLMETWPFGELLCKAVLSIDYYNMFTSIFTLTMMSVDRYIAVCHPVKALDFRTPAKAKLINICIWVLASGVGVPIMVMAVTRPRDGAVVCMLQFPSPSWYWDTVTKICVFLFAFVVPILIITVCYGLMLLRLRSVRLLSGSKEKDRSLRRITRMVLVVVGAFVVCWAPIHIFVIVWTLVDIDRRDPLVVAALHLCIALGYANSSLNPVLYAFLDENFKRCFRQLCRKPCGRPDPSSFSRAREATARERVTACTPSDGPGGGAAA
The depositor's hits bear a star; / = no result shown. A selection: hits, their analogues and other compounds. The true share with any hit is near 2.4%.

SMILES	NTR1 ag	MC4R barr agon	H9c2 TAG inh	TbMetRS inhib	aDG glyco up	MC4R antagonist	MC4R barr conf	MOR DOR agonist
O=C(/C=C/c1cc([N+](=O)[O-])ccc1OC(F)F)Nc1cccc(OC(F)F)c1	5.5	20.2*	/	-0.9	0.2	-4.1	1.1	6.7
Cc1ccnc(NC(=O)C2CCN(S(=O)(=O)c3ccc(Cl)c(C(F)(F)F)c3)CC2)c1	1.2	6.7	-6.4	-0.5	0.0	5.2	/	/
COc1ccccc1OCC(=O)Nc1ccc(NC(=O)COc2ccccc2OC)cc1	2.5	18.4*	11.6	-0.5	0.0	-1.8	23.2*	17.1
CCCN(CCC)Cc1c(C(=O)N/N=C/c2ccc(C)o2)nnn1-c1nonc1N	0.5	13.0*	/	-0.1	0.0	5.7	2.8	14.2
O=C1CC(SC(=Nc2ccccc2)Nc2ccccc2)C(=O)N1c1ccc(Cl)c(Cl)c1 (configuration not stated)	21.6	9.7*	/	-0.2	1.3	4.5	3.6	4.7
Cc1ccc(C(C)C)c(OCCNC(=O)c2ccccc2O)c1	2.5	12.7*	/	0.1	0.3	3.5	3.4	11.3
Nc1nonc1-n1nnc(C(=O)N/N=C/c2ccc(OCc3ccc(F)cc3)cc2)c1COc1ccccc1	5.0	19.5*	8.7	-0.1	-0.3	19.5	8.2	2.9
COc1ccc(-c2nc(NCCN(C)C)nc3ccsc23)c(C)c1	/	0.5	4.2	0.0	0.2	8.9	/	/
O=C(COC(=O)C1CCCN1C(=O)C12CC3CC(CC(C3)C1)C2)c1ccc(Br)cc1 (configuration not stated)	6.5	13.6*	-19.5	-0.6	-0.3	0.1	5.2	3.4
CCc1cccc(NC(=O)Cn2c3[n+](c4ccc(C(F)(F)F)cc42)CCCCC3)c1	-1.2	-1.2	/	0.3	0.1	1.4	/	/
Nc1[nH]c(C(=O)c2ccccc2)c(-c2ccccc2Br)c1C(=O)c1ccccc1	/	/	/	-0.4	-0.2	/	/	/
CN(C)C1CN(Cc2cn(Cc3ccc(C(F)(F)F)cc3)nn2)S(=O)(=O)C1 (configuration not stated)	/	/	/	-0.8	0.0	/	/	/
CCOC(=O)Cc1ccc(Nc2nc(NC)nc3ccsc23)cc1	/	-1.0	4.5	-0.3	0.9	-12.2	/	/
Cc1nn(C)c2nc(-c3cccs3)cc(C(F)(F)F)c12	0.7	1.1	/	-0.1	0.5	1.0	/	/
O=C(Nc1ccc2c(c1)OCO2)c1nn(-c2ccccc2)c(=O)c2ccccc12	-1.9	10.7*	9.6	0.2	0.0	5.9	-2.1	2.8
N#Cc1c(-c2ccccc2)c(C#N)c2nc3ccccc3n2c1N	7.9	11.0*	/	-0.6	-0.1	7.8	0.9	4.1
CCc1nnc(NC(=O)c2ccc(COc3cccc(C)c3)o2)s1	-1.4	14.0*	/	-0.3	0.0	18.6	2.9	2.4
CCC(C)(O)c1cnc(CC(C)C)c(=O)n1O (configuration not stated)	/	-0.7	/	-0.4	0.5	11.0	/	/
COc1ccccc1NC(=S)NC(=O)c1ccc(-c2ccc(Cl)cc2)o1	9.6	19.6*	/	-0.1	-0.4	12.7	-0.1	2.2
COc1cc(C(=O)N2CCC2(C)C(=O)O)cc(OC)c1OC (configuration not stated)	/	-2.5	-32.2	0.0	0.3	2.3	/	/
O=C(CCn1cnc2ccccc2c1=O)Nc1nc(-c2ccc(Br)cc2)cs1	3.7	10.8*	/	-0.1	0.0	19.9	5.8	35.0*
